9 molecules from ChEMBL document CHEMBL1132926, “2-amino-2-oxazolines as subtype selective alpha(2) adrenoceptor agonists” (J Med Chem, 2000) can be followed below.

In general, Ki refers to a dissociation constant, usually derived from enzyme kinetics or from competition with a known ligand. A higher Ki goes with lower affinity. As a reminder, the EC50 is the concentration at which the effect is half-maximal.

Assay [1] concerns the target T1, Alpha-2C adrenergic receptor (Homo sapiens) (UniProt P18825).
T1 sequence (whole entry): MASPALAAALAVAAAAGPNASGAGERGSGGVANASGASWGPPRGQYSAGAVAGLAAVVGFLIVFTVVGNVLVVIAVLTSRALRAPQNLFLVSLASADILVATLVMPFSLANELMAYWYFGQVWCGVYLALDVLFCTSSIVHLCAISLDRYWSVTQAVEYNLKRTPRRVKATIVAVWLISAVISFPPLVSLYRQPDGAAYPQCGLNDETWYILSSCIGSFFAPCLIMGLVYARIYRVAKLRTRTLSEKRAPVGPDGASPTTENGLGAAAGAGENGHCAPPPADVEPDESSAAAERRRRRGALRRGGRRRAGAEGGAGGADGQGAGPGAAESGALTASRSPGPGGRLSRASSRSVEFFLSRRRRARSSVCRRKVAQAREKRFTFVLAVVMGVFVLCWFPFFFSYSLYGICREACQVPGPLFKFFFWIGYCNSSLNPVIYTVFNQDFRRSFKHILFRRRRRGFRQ
As to the kind of experiment: Alpha2c receptor agonism measured as ability to inhibit forskolin-stimulated synthesis of cAMP; NA=not active (IA< 0.3). The assay is classed as functional.

Assay [2] addresses T2, Alpha-2B adrenergic receptor (Homo sapiens) (UniProt P18089).
T2 sequence (whole entry): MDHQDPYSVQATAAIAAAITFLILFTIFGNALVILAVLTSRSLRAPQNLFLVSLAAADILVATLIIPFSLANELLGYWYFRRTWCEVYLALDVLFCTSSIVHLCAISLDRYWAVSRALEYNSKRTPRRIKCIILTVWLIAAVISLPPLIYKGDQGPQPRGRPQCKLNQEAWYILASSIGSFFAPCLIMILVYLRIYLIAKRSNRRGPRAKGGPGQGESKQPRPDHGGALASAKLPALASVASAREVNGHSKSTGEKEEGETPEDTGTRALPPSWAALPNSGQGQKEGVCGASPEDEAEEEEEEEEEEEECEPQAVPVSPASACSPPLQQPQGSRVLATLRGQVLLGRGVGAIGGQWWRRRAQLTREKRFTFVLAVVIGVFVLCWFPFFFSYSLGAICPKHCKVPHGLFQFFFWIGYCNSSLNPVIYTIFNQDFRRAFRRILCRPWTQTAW
The experiment in a line: Alpha-2B adrenergic receptor agonism measured as ability to inhibit forskolin-stimulated synthesis of cAMP; NA=not active (IA< 0.3). The assay is classed as functional.

Assay [3] deals with T3, Alpha-2A adrenergic receptor (Homo sapiens) (UniProt P08913).
T3 sequence (whole entry): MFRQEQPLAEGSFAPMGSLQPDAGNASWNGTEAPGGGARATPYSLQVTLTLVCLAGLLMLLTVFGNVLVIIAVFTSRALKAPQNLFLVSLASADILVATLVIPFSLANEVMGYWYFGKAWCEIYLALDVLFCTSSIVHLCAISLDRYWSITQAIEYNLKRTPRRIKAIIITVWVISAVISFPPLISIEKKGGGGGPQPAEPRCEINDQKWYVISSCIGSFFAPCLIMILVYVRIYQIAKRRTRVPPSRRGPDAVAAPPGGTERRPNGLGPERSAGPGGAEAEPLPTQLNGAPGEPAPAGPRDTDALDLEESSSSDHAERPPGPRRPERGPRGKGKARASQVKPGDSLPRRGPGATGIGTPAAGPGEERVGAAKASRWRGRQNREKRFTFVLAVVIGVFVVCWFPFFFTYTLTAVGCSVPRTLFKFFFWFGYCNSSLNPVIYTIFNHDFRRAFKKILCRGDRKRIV
As to the kind of experiment: Alpha-2A adrenergic receptor agonism measured as ability to inhibit forskolin-stimulated synthesis of cAMP; NA=not active. The assay is classed as functional.

The target in assay [4] is T4, Alpha-2C adrenergic receptor (Homo sapiens, UniProt P18825).
T4 sequence (P18825 whole entry): T1 sequence (whole entry)
As to the kind of experiment: Inhibitory constant, using [3H]rauwolscine in LM(tk-) cells stably transfected with cloned human Alpha-2C adrenergic receptor. It counts as cell-based. The gist of the method: (§1)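 Equilibrium competition binding against [3H]rauwolscine on membranes from cultured cells stably transfected with cloned human alpha2 subtypes: alpha2A and alpha2C in LM(tk-) cells, alpha2B in Y-1 cells. Equilibrium inhibition constants were estimated by nonlinear regression and reported as pKi.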

In assay [5] the target is T5, Alpha-2A adrenergic receptor (Homo sapiens, UniProt P08913).
T5 sequence (P08913 whole entry): T3 sequence (whole entry)
The experiment in a line: Inhibitory constant against human Alpha-2A adrenergic receptor expressed in LM(tk-) cells using [3H]rauwolscine. It counts as cell-based. The method in brief:
as §1

Assay [6] has as its target T6, Alpha-2B adrenergic receptor (Homo sapiens, UniProt P18089).
T6 sequence (P18089 whole entry): T2 sequence (whole entry)
As to the kind of experiment: Inhibitory constant against human Alpha-2B adrenergic receptor expressed in Y-1 cells using [3H]rauwolscine. It counts as cell-based. The gist of the method:
as §1

The target of assay [7] is T4, Alpha-2C adrenergic receptor. As to the kind of experiment: (§2) Alpha2c receptor agonism measured as ability to inhibit forskolin-stimulated synthesis of cAMP. The assay is classed as functional.
Assay [8] concerns the target T2, Alpha-2B adrenergic receptor (Homo sapiens). As to the kind of experiment: Alpha2b receptor agonism measured as ability to inhibit forskolin-stimulated synthesis of cAMP;NA=not active. The assay is classed as functional.
The target in assay [9] is T6, Alpha-2B adrenergic receptor. The experiment in a line: (§3) Alpha-2B adrenergic receptor agonism measured as ability to inhibit forskolin-stimulated synthesis of cAMP. It counts as functional.
The target of assay [10] is T1, Alpha-2C adrenergic receptor (Homo sapiens). The description is as §2. The assay is classed as functional.
Assay [11] deals with T5, Alpha-2A adrenergic receptor. As to the kind of experiment: Alpha-2A adrenergic receptor agonism measured as ability to inhibit forskolin-stimulated synthesis of cAMP. It counts as functional.
Assay [12] addresses T2, Alpha-2B adrenergic receptor (Homo sapiens). Described as §3. The assay is classed as functional.
The target of assay [13] is T3, Alpha-2A adrenergic receptor (Homo sapiens). The experiment in a line: Alpha2a receptor agonism measured as ability to inhibit forskolin-stimulated synthesis of cAMP. It counts as functional.
In assay [14] the target is T2, Alpha-2B adrenergic receptor (Homo sapiens). As to the kind of experiment: Alpha-2B adrenergic receptor agonism measured as ability to inhibit forskolin-stimulated synthesis of cAMP; NA=not active. It counts as functional.
For assay [15], the target named is T1, Alpha-2C adrenergic receptor (Homo sapiens). The experiment in a line: Alpha-2C adrenergic receptor agonism measured as ability to inhibit forskolin-stimulated synthesis of cAMP; NA=not active. The assay is classed as functional.
Assay [16] deals with T4, Alpha-2C adrenergic receptor. As to the kind of experiment: Alpha-2C adrenergic receptor agonism measured as ability to inhibit forskolin-stimulated synthesis of cAMP. It counts as functional.
Assay [17] shares this target. The experiment in a line: Inhibitory constant determined using [3H]rauwolscine in LM(tk-) cells stably transfected with cloned human Alpha-2C adrenergic receptor. It counts as cell-based. The gist of the method:
as §1

The target of assay [18] is T1, Alpha-2C adrenergic receptor (Homo sapiens). The experiment in a line: Alpha2c receptor agonism measured as ability to inhibit forskolin-stimulated synthesis of cAMP; NA=not active. The assay is classed as functional.
The target in assay [19] is T2, Alpha-2B adrenergic receptor (Homo sapiens). As to the kind of experiment: Alpha2b receptor agonism measured as ability to inhibit forskolin-stimulated synthesis of cAMP; NA=not active. The assay is classed as functional.

Active and inactive are the calls of the source. No cut-off for these calls is given here.

For `c1ccc(C[C@H]2CCCC[C@@H]2NC2=NCCO2)cc1`, the NA entry in [1] and in [2] was “inactive” each time. Moreover, the alpha-2A agonist activity result in [3] is “inactive”. In addition, the Ki in assay [4] was 66.1 nM; in [5] it was 20.9 nM; in [6] it was 40.7 nM.
`c1ccc(C[C@H]2C3CCC(C3)[C@H]2NC2=NCCO2)cc1` (some centres not stated): in assay [3], the alpha-2A agonist activity entry is “inactive”. Besides, the figures for the Ki in assay [4], in assay [5] and in [6] were 79.4 nM, 13.8 nM and 40.7 nM, respectively. In addition, the EC50 in assay [7] was 13.8 nM. For the same molecule, the NA entry in assay [8] was “inactive”.
Take `CCC[C@H]1C2CCC(C2)[C@H]1NC1=NCCO1` (some centres not stated): the EC50 in assay [9] was 562 nM; in [7] it was 21.4 nM; in assay [11], 11 nM. Moreover, the Ki was 123 nM in assay [4], 28.2 nM in [5] and 91.2 nM in assay [6]. Further, the Intrinsic activity was determined as 0.9 in assay [10], 0.4 in assay [12] and 0.9 in [13].
For `c1ccc(CCC[C@H]2CCCC[C@@H]2NC2=NCCO2)cc1`, the alpha-2A agonist activity entry in assay [3] is “inactive”. The Ki was 32.4 nM in assay [4], 15.1 nM in assay [5] and 32.4 nM in assay [6]. The NA entry in [14] is “inactive”. In assay [7], this molecule gave an EC50 of 26.9 nM.
Regarding `c1ccc([C@H]2CCCC[C@@H]2NC2=NCCO2)cc1`, the alpha-2A agonist activity result in assay [3] was “inactive”. For the same molecule, the Ki in assay [4] is 52.5 nM; in assay [5], 18.2 nM; in assay [6], 22.4 nM. In addition, the NA entry in assay [15] and in assay [14] was “inactive” throughout.
Turning to `CCC[C@H]1CCCC[C@@H]1NC1=NCCO1`, the EC50 was 4.07 nM in [16], 9.33 nM in assay [9] and 1.62 nM in assay [11]. Besides, the results for the Ki in assay [17], in [5] and in assay [6] were 24.5 nM, 2.95 nM and 5.89 nM, respectively.
For the molecule `c1ccc(CC[C@H]2CCCC[C@@H]2NC2=NCCO2)cc1`, the NA entry in [3], in assay [18] and in assay [14] was “inactive” each time. Besides, the Ki in [4] was 10.7 nM; in assay [5], 1.45 nM; in [6], 6.92 nM.
As to `c1ccc(CCC[C@H]2C3CCC(C3)[C@H]2NC2=NCCO2)cc1` (some centres not stated), the NA result in assay [19] is “inactive”. Further, the results for the Ki in assay [4], in assay [5] and in assay [6] were 123 nM, 30.9 nM and 141 nM, respectively. Also, the EC50 in [7] is 60.3 nM; in assay [11], 34.7 nM.
For `C(=C\c1ccccc1)/C[C@H]1C2CCC(C2)[C@H]1NC1=NCCO1` (some centres not stated), the NA result in assay [19] is “inactive”. Also, the inhibition constant Ki in assay [4] was 85.1 nM; in assay [5], 15.8 nM; in [6], 102 nM. The figures for the EC50 in [7] and in assay [11] were 2 nM and 70.8 nM, respectively.
